Data from ChEMBL document CHEMBL1147533, “Highly diastereoselective inverse electron demand (IED) Diels-Alder reaction mediated by chiral salen-AlCl complex: the first, target-oriented synthesis of pyranoquinolines as potential antibacterial agents” (Bioorg Med Chem Lett, 2004).

Tests used:
Type in all cases: functional, organism-based
Vibrio alginolyticus [1] = assay: In vitro antibacterial activity against Vibrio alginolyticus at a concentration of 2 mg/mL; - indicates No activity
How it was run: (§1)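 Five microlitres of compound stock (about 0.2 mg) combined with bacterial suspension in Tris-buffered saline (0.8 OD at 580 nm). Mixture incubated 14 h at 14 °C, then plated on TCBS agar (thiosulphate–citrate–bile salt–sucrose) to read bactericidal activity.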

Vibrio fluvialis [2] = assay: In vitro antibacterial activity against Vibrio fluvialis at a concentration of 2 mg/mL; - indicates No activity; how it was run: as §1
Vibrio mimicus [3] = assay: In vitro antibacterial activity against Vibrio mimicus at a concentration of 2 mg/mL; - indicates No activity; how it was run: as §1
Escherichia coli [4] = assay: In vitro antibacterial activity against Escherichia coli at a concentration of 2 mg/mL; - indicates No activity; how it was run: as §1
Vibrio parahaemolyticus [5] = assay: In vitro antibacterial activity against Vibrio parahaemolyticus at a concentration of 2 mg/mL; - indicates No activity; how it was run: as §1
Pseudomonas sp. [6] = assay: In vitro antibacterial activity against Pseudomonas species at a concentration of 2 mg/mL; - indicates No activity; how it was run: as §1
Vibrio anguillarum [7] = assay: In vitro antibacterial activity against Vibrio anguillarum at a concentration of 2 mg/mL; - indicates No activity; how it was run: as §1
Vibrio vulnificus [8] = assay: In vitro antibacterial activity against Vibrio vulnificus at a concentration of 2 mg/mL; - indicates No activity; how it was run: as §1
Escherichia coli [9] = assay: In vitro antibacterial activity of (50:50%) of compounds against Escherichia coli at a concentration of 2 mg/mL; - indicates No activity; how it was run: as §1
Vibrio mimicus [10] = assay: In vitro antibacterial activity of (50:50%) of compounds against Vibrio mimicus at a concentration of 2 mg/mL; - indicates No activity; how it was run: as §1
Vibrio alginolyticus [11] = assay: n vitro antibacterial activity of (25:50%) of compounds against Vibrio alginolyticus at a concentration of 2 mg/mL; + indicates No activity; how it was run: as §1
Vibrio vulnificus [12] = assay: In vitro antibacterial activity of (50:50%) of compounds against Vibrio vulnificus at a concentration of 2 mg/mL; - indicates No activity; how it was run: as §1
Vibrio anguillarum [13] = assay: In vitro antibacterial activity of (50:50%) of compounds against Vibrio anguillarum at a concentration of 2 mg/mL; - indicates No activity; how it was run: as §1
Vibrio fluvialis [14] = assay: In vitro antibacterial activity of (50:50%) of compounds against Vibrio fluvialis at a concentration of 2 mg/mL; - indicates No activity; how it was run: as §1
Vibrio parahaemolyticus [15] = assay: In vitro antibacterial activity of (50:50%) of compounds against Vibrio parahaemolyticus at a concentration of 2 mg/mL; - indicates No activity; how it was run: as §1
Vibrio alginolyticus [16] = assay: In vitro antibacterial activity of (50:50%) of compounds against Vibrio alginolyticus at a concentration of 2 mg/mL; - indicates No activity; how it was run: as §1
Pseudomonas sp. [17] = assay: n vitro antibacterial activity of (25:50%) of compounds against Pseudomonas species at a concentration of 2 mg/mL; + indicates No activity; how it was run: as §1
Vibrio anguillarum [18] = assay: n vitro antibacterial activity of (25:50%) of compounds against Vibrio anguillarum at a concentration of 2 mg/mL; + indicates No activity; how it was run: as §1
Vibrio fluvialis [19] = assay: n vitro antibacterial activity of (25:50%) of compounds against Vibrio fluvialis at a concentration of 2 mg/mL; + indicates No activity; how it was run: as §1
Vibrio parahaemolyticus [20] = assay: n vitro antibacterial activity of (25:50%) of compounds against Vibrio parahaemolyticus at a concentration of 2 mg/mL; + indicates No activity; how it was run: as §1
Vibrio mimicus [21] = assay: n vitro antibacterial activity of (25:50%) of compounds against Vibrio mimicus at a concentration of 2 mg/mL; + indicates No activity; how it was run: as §1
Escherichia coli [22] = assay: n vitro antibacterial activity of (25:50%) of compounds against Escherichia coli at a concentration of 2 mg/mL; + indicates No activity; how it was run: as §1
Pseudomonas sp. [23] = assay: In vitro antibacterial activity of (50:50%) of compounds against Pseudomonas species at a concentration of 2 mg/mL; - indicates No activity; how it was run: as §1
Vibrio vulnificus [24] = assay: n vitro antibacterial activity of (25:50%) of compounds against Vibrio vulnificus at a concentration of 2 mg/mL; + indicates No activity; how it was run: as §1
Escherichia coli [25] = assay: In vitro antibacterial activity against Escherichia coli in test 1; ++ indicates mild activity; how it was run: as §1
Vibrio fluvialis [26] = assay: In vitro antibacterial activity against Vibrio fluvialis in test 1; - indicates No activity; how it was run: as §1
Vibrio fluvialis [27] = assay: In vitro antibacterial activity against Vibrio fluvialis in test 2; - indicates No activity; how it was run: as §1
Escherichia coli [28] = assay: In vitro antibacterial activity against Escherichia coli in test 2; ++ indicates mild activity; how it was run: as §1

SMILES: c1ccc([C@@H]2Nc3ccccc3[C@@H]3OCCC[C@H]23)cc1
- Activity (Vibrio alginolyticus [1]): Not toxic
- Activity (Vibrio fluvialis [2]): Not toxic
- Activity (Vibrio mimicus [3]): Not toxic
- Activity (Escherichia coli [4]): Not toxic
- Activity (Vibrio parahaemolyticus [5]): Not toxic
- Activity (Pseudomonas sp. [6]): Not toxic
- Activity (Vibrio anguillarum [7]): Not toxic
- Activity (Vibrio vulnificus [8]): Not toxic

SMILES: c1ccc([C@@H]2Nc3ccccc3[C@@H]3OCCC[C@H]23)cc1.c1ccc([C@H]2Nc3ccccc3[C@@H]3OCCC[C@H]23)cc1
- Activity (Escherichia coli [9]): Not toxic
- Activity (Vibrio mimicus [10]): Not toxic
- Activity (Vibrio alginolyticus [11]): No activity
- Activity (Vibrio vulnificus [12]): Not toxic
- Activity (Vibrio anguillarum [13]): Not toxic
- Activity (Vibrio fluvialis [14]): Not toxic
- Activity (Vibrio parahaemolyticus [15]): Not toxic
- Activity (Vibrio alginolyticus [16]): Not toxic
- Activity (Pseudomonas sp. [17]): No activity
- Activity (Vibrio anguillarum [18]): No activity
- Activity (Vibrio fluvialis [19]): No activity
- Activity (Vibrio parahaemolyticus [20]): No activity
- Activity (Vibrio mimicus [21]): No activity
- Activity (Escherichia coli [22]): No activity
- Activity (Pseudomonas sp. [23]): Not toxic
- Activity (Vibrio vulnificus [24]): No activity

SMILES: c1ccc([C@H]2Nc3ccccc3[C@@H]3OCCC[C@H]23)cc1
- Activity (Escherichia coli [25]): mild activity
- Activity (Vibrio fluvialis [26]): Not toxic
- Activity (Vibrio fluvialis [27]): Not toxic
- Activity (Escherichia coli [28]): mild activity
